Experimental data as given in ChEMBL document CHEMBL1153346, “Structure-activity study of pentamidine analogues as antiprotozoal agents” (J Med Chem, 2009).

Assays:
[1] = tested on: Trypanosoma brucei rhodesiense; experiment: Antitrypanosomal activity against Trypanosoma brucei rhodesiense STIB900 trypomastigotes infected in NMRI mouse assessed as mouse survival at 20 mg/kg, ip administered from day 3 to day 6 postinfection; assay type: functional; details: route intraperitoneal
Outline: (§1)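 STIB900 acute mouse model. Dosing was intraperitoneal, daily for four days, in DMSO diluted with water to 10% final DMSO. An infected untreated control group was kept. Tail blood was checked for parasitemia to day 60, and deaths were recorded to give mean survival days. Mice surviving and aparasitemic at day 60 counted as cured.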

[2] = tested on: Trypanosoma brucei rhodesiense; experiment: Antitrypanosomal activity against Trypanosoma brucei rhodesiense STIB900 trypomastigotes infected in NMRI mouse assessed as mouse survival at 10 mg/kg, ip administered from day 3 to day 6 postinfection; assay type: functional; details: route intraperitoneal; outline: as §1
[3] = tested on: Trypanosoma brucei rhodesiense; experiment: Antiprotozoal activity against Trypanosoma brucei rhodesiense STIB900 trypomastigotes after 70 hrs by alamar blue assay; assay type: functional, organism-based
Outline: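 Bloodstream forms, 2000 per well, in MEM with Earle's salts plus 0.2 mM 2-mercaptoethanol, 1 mM pyruvate, 0.5 mM hypoxanthine and 15% heat-inactivated horse serum. Exposed to serial dilutions (DMSO ≤1%) for 70 h at 37 °C in 5% CO₂. Resazurin then added for a further 2-6 h. IC50 from sigmoidal curves; two independent runs in duplicate.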

Plasmodium falciparum = experiment: Antiprotozoal activity after 48 hrs against chloroquine-resistant Plasmodium falciparum K1 infected erythrocytes by [3H]hypoxanthine uptake; assay type: functional, organism-based
Outline: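 Erythrocytic stages in infected human red cells (hematocrit 1.25%, parasitemia 0.3%) in supplemented RPMI 1640 with Albumax II. Serial dilutions incubated at 37 °C in 93% N2/4% CO2/3% O2. [3H]-hypoxanthine (0.5 µCi/well) added at 48 h, then 24 h more. Incorporation counted by scintillation. IC50 from sigmoidal curves; two independent runs in duplicate.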

L6 = experiment: Cytotoxicity against rat L6 cells after 70 hrs by alamar blue assay; assay type: cell-based; details: L6, 70 h
Outline: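 L6 rat myoblasts, 4000 per well, in RPMI 1640 with 2 mM L-glutamine, HEPES, NaHCO₃ and 10% FBS. Exposed to serial dilutions (DMSO ≤1%) for 70 h at 37 °C in humidified 5% CO₂. Resazurin then added for 2-3 h; fluorescence read at ex 536/em 588 nm. IC50 from sigmoidal curves; two independent runs in duplicate.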

[4] = Selectivity index, ratio of IC50 for rat L6 cells to IC50 for Trypanosoma brucei rhodesiense STIB900 trypomastigotes; assay type: toxicity, cell-based; details: read-out: Ratio IC50
Outline: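 Ratio of L6 IC50 to STIB900 IC50. L6 cells: 4000/well in RPMI 1640 with 10% FBS, 70 h at 37 °C. Bloodstream forms: 2000/well in supplemented MEM with 15% horse serum, 70 h at 37 °C. Both read by Alamar blue fluorescence; IC50s from sigmoidal curves, two independent runs in duplicate.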

[5] = Selectivity index, ratio of IC50 for rat L6 cells to IC50 for chloroquine-resistant Plasmodium falciparum K1; assay type: toxicity, cell-based; details: read-out: Ratio IC50
Outline: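 Ratio of L6 IC50 to K1 IC50. L6 cells: Alamar blue assay after 70 h, 37 °C. K1: [3H]-hypoxanthine incorporation in infected red cells over 48 + 24 h at 37 °C under low O2. IC50s from sigmoidal curves, two independent runs in duplicate.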

Leishmania donovani = experiment: Antiprotozoal activity against Leishmania donovani MHOM/SD/62/1S-CL2D axenic amastigotes after 72 hrs; assay type: functional, organism-based
Outline: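 L. donovani axenic amastigotes, adapted from promastigotes and grown in amastigote medium at 37 °C. 6 × 10⁴ parasites per well with 2-fold compound dilutions (DMSO ≤1%), incubated 72 h at 37 °C in humidified 5% CO₂. Growth read by tetrazolium (CellTiter) absorbance at 490 nm. IC50 from a four-parameter dose-response fit. Average of duplicate determinations.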

[6] = Selectivity index, ratio of IC50 for rat L6 cells to IC50 for Leishmania donovani MHOM/SD/62/1S-CL2D axenic amastigotes; assay type: toxicity, cell-based; details: read-out: Ratio IC50
Outline: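 Amastigotes: 6 × 10⁴ parasites/well with 2-fold dilutions, 72 h at 37 °C in 5% CO2. Growth read by tetrazolium CellTiter absorbance at 490 nm; IC50 from a four-parameter dose-response fit.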

[7] = tested on: Trypanosoma brucei rhodesiense; experiment: Antitrypanosomal activity against Trypanosoma brucei rhodesiense STIB900 trypomastigotes infected in NMRI mouse assessed as mouse survival at 5 mg/kg, ip administered from day 3 to day 6 postinfection; assay type: functional; details: route intraperitoneal; outline: as §1

Compound | Survival [1] | Survival [2] | IC50 [3] | IC50 (Plasmodium falciparum) | IC50 (L6) | selectivity ratio [4] | selectivity ratio [5] | IC50 (Leishmania donovani) | selectivity ratio [6] | Survival [7]
Cl.N=C(N)c1ccc(OCCCCCOc2ccc(C(=N)N)cc2)cc1 [PENTAMIDINE HYDROCHLORIDE] | >44.3 days | >43.5 days | 7 nM | 14 nM | – | – | – | – | – | –
Cl.Cl.N=C(N)c1ccc(OCCCCCOc2ccc(C(=N)N)c(F)c2)cc1F | – | >33 days | 13 nM | 15 nM | 6900 nM | 531 | 460 | 1880 nM | 4 | –
Cl.N=C(N)c1ccc(NCCCCCNc2ccc(C(=N)N)cc2)cc1 | – | – | < 1 nM | 6 nM | 950 nM | > 950 | 158 | 502 nM | 2 | >29.3 days
Cl.Cl.N=C(N)c1ccc(OCCCOc2ccc(C(=N)N)cc2N)c(N)c1 | >40 days | – | 156 nM | 27 nM | 68700 nM | 440 | 2540 | – | – | –
N=C(N)c1ccc(OCCCCOc2ccc(C(=N)N)cc2[N+](=O)[O-])c([N+](=O)[O-])c1 | – | – | 181 nM | 18 nM | 42800 nM | 236 | 2380 | 15100 nM | 3 | –
c1cc(OCCCOc2cccc(C3=NCCN3)c2)cc(C2=NCCN2)c1 | – | – | 4300 nM | 5390 nM | 43500 nM | 10 | 8 | 30800 nM | 1 | –
CC(C)NC(=N)c1ccc(OCCCCCOc2ccc(C(=N)NC(C)C)cc2)cc1.Cl.Cl | – | – | 27 nM | 3 nM | 150000 nM | 5560 | 50000 | 17800 nM | 8 | >41.3 days
N=C(N)c1ccc(OCCCCCOc2ccc(N)cc2)cc1 | – | – | 1310 nM | 2240 nM | 120000 nM | 91 | 54 | > 100000 nM | 1 | –
N=C(N)c1ccc(OCCCCCOc2ccc(/C(N)=N\O)cc2)cc1 | – | – | 289 nM | 234 nM | 11600 nM | 40 | 50 | 55600 nM | < 1 | –
N=C(N)c1ccc(S(=O)(=O)CCCCCS(=O)(=O)c2ccc(C(=N)N)cc2)cc1 | – | – | 28100 nM | 98 nM | > 174000 nM | > 6 | > 1780 | > 100000 nM | 2 | –
Cl.Cl.N=C(N)c1ccc(OCCCCCCOc2ccc(C(=N)N)cc2)cc1 | >51.8 days | – | 36 nM | 15 nM | 10500 nM | 292 | 700 | 1970 nM | 5 | >44.3 days
CC(C)NC(=N)c1ccc(OCCCCCOc2ccc(C(=N)NC(C)C)c(F)c2)cc1F | – | – | 259 nM | 7 nM | 131000 nM | 506 | 18700 | 15000 nM | 9 | –
N=C(N)c1ccc(OCCCOc2ccc(C(=N)N)cc2[N+](=O)[O-])c([N+](=O)[O-])c1 | – | – | 188 nM | 35 nM | 22800 nM | 121 | 651 | 30900 nM | 0.7 | –
